Measured values: PubChem BioAssay AID493051 (Broad Institute, 2011)
Activity calls are given as the source filed them.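 The calls were made as follows: active = viability loss with dose, its half-maximal concentration at most ten times the top valid tested dose; inconclusive = flat viability loss of 30 to 70 percent, or poor fit; inactive = the rest.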

Tested on: not listed separately
Experiment: BJeH cell viability loss – BJeH cells, dry powder, set 2, counter-screen for Ras selective lethality project, dose response (AID 493051)
Settings: BJeH fibroblast viability, Alamar Blue fluorescence, 48 h; at 48 µM (top of the series)
Procedure, shortened: (§1)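 Assay system: BJeH cells, BJ human fibroblasts immortalized with hTERT; Amount: 1000 cells per well; Dosing: compound as a 2-fold dilution series; Times: 48 h compound treatment at 37 °C, ~16 h dye incubation; Technique: Alamar Blue fluorescence (544 nm ex, 590 nm em).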

Row | Compound | activity change, negative = viability loss
1 | Cc1onc(C(=O)N2CCN(C(c3ccccc3)c3ccccc3)CC2)c1Br | 22.7% (inactive)
2 | CC(=O)Nc1c(C(=O)N2CCN(C(c3ccccc3)c3ccccc3)CC2)noc1C | 15.6% (inactive)
3 | O=C(c1noc2ccccc12)N1CCN(C(c2ccccc2)c2ccccc2)CC1 | 27.9% (inactive)
4 | O=[N+]([O-])c1ccc(CN2CCN(C(c3ccccc3)c3ccccc3)CC2)o1 | -9.67% (inactive)
5 | Cc1onc(C(=O)N2CCN(C(c3ccccc3)c3ccccc3)CC2)c1N | 5.64% (inactive)
6 | Cc1ccc(C(=O)N2CCN(C(c3ccccc3)c3ccccc3)CC2)c([N+](=O)[O-])c1 | 19.4% (inactive)
7 | Cc1onc(C(=O)N2CCN(C(c3ccccc3)c3ccccc3)CC2)c1C | 46.9% (inactive)
8 | Cc1onc(C(=O)N2CCN(C(c3ccccc3)c3ccccc3)CC2)c1NS(C)(=O)=O | 8.49% (inactive)
9 | Cc1onc(C(=O)N2CCN(C(c3ccncc3)c3ccncc3)CC2)c1[N+](=O)[O-] | 4.32% (inactive)
10 | Cc1onc(C(=O)NCCNC(c2ccccc2)c2ccccc2)c1[N+](=O)[O-] | -6.54% (inactive)
11 | CC(C)c1onc(C(=O)N2CCN(C(c3ccccc3)c3ccccc3)CC2)c1[N+](=O)[O-] | 18.4% (inactive)
12 | Cc1onc(C(=O)N2CCN(C(c3ccccn3)c3ccccn3)CC2)c1[N+](=O)[O-] | -5.34% (inactive)
13 | Cc1oc(C)c(C(=O)N2CCN(C(c3ccccc3)c3ccccc3)CC2)c1C | 49.1% (inactive)

Same assay, conditions: BJeH fibroblast viability, Alamar Blue fluorescence, 48 h; at 68 µM (top of the series)

Row | Compound | activity change, negative = viability loss
14 | CCOC(=O)N1CCN(C(=O)c2noc(C)c2[N+](=O)[O-])CC1 | 7.91% (inactive)
15 | COc1ccccc1N1CCN(C(=O)c2noc(C)c2[N+](=O)[O-])CC1 | 10.7% (inactive)
16 | Cc1onc(C(=O)NCc2ccc(F)cc2)c1[N+](=O)[O-] | 13.9% (inactive)
17 | Cc1onc(C(=O)N2CCOCC2)c1[N+](=O)[O-] | 10.9% (inactive)
18 | Cc1cc(C(=O)N2CCN(Cc3ccccc3)CC2)no1 | 3.96% (inactive)
19 | Cc1onc(C(=O)N2CCN(Cc3ccccc3)CC2)c1[N+](=O)[O-] | 7.25% (inactive)

Tested on: BJeH fibroblast viability, Alamar Blue fluorescence, 48 h
Experiment: as above
Settings: not given
Procedure, shortened: as §1

Row | Compound | AC50
20 | O=C(NCCNC(c1ccccc1)c1ccccc1)c1ccc([N+](=O)[O-])o1 | 3.33 µM
21 | Cc1onc(C(=O)N2CCN(C(c3ccc(Cl)cc3)c3ccc(Cl)cc3)CC2)c1[N+](=O)[O-] | 0.628 µM
22 | O=C(c1ccc([N+](=O)[O-])o1)N1CCN(C(c2ccc(F)cc2)c2ccc(F)cc2)CC1 | 11.8 µM
23 | COc1ccc(C(c2ccc(OC)cc2)N2CCN(C(=O)c3noc(C)c3[N+](=O)[O-])CC2)cc1 | 9.36 µM
24 | COc1ccc(C(c2ccc(OC)cc2)N2CCN(C(=O)c3ccc([N+](=O)[O-])o3)CC2)cc1 | 6.29 µM
25 | Cc1onc(C(=O)N2CCN(C(c3ccc(F)cc3)c3ccc(F)cc3)CC2)c1[N+](=O)[O-] | 1.49 µM
26 | O=C(c1ccc([N+](=O)[O-])o1)N1CCN(C(c2ccccc2)c2ccccc2)CC1 | 17.7 µM
27 | Cc1onc(C(=O)N2CCN(C(c3ccccc3)c3ccccc3)CC2)c1[N+](=O)[O-] | 7.89 µM
28 | O=C(c1ccc([N+](=O)[O-])o1)N1CCCN(C(c2ccccc2)c2ccccc2)CC1 | 63.2 µM
29 | Cc1onc(C(=O)N2CCCN(C(c3ccccc3)c3ccccc3)CC2)c1[N+](=O)[O-] | 5.13 µM
30 | Cc1onc(C(=O)N2CCN(C(c3ccccc3)c3ccc(Cl)cc3)CC2)c1[N+](=O)[O-] (stereo not given) | 0.958 µM
